In brackets after ≈: the same amount, converted by molar mass.
Experiments:
Staphylococcus aureus = test: Antibacterial activity against Staphylococcus aureus ATCC 25923 after 24 hrs by two-fold serial dilution method; assay type: functional; settings: ATCC 25923, 24 h
Method in brief: (§1)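 Run in Mueller-Hinton medium, read by MTT method, with compounds tested in nutrient broth (NB) by two-fold serial dilution. Seeded broth containing microbial spores was prepared in NB from 24 h old cultures grown on nutrient agar.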

Pseudomonas aeruginosa = test: Antibacterial activity against Pseudomonas aeruginosa ATCC 27853 after 24 hrs by two-fold serial dilution method; assay type: functional; settings: ATCC 27853, 24 h; method in brief: as §1
[1] = Inhibition of Staphylococcus aureus TyrRS compound preincubated for 10 mins by liquid scintillation counting in presence of L-ring-3,5-[3H]tyrosine
Bacillus subtilis = test: Antibacterial activity against Bacillus subtilis ATCC 530 after 24 hrs by two-fold serial dilution method; assay type: functional; settings: ATCC 530, 24 h; method in brief: as §1
[2] = Toxicity in RBC (unknown origin) assessed as hemolysis; assay type: cell-based; settings: erythrocyte
Escherichia coli = test: Antibacterial activity against Escherichia coli ATCC 25922 after 24 hrs by two-fold serial dilution method; assay type: functional; settings: ATCC 25922, 24 h; method in brief: as §1

MIC (Staphylococcus aureus) [µg/mL]	MIC (Pseudomonas aeruginosa) [µg/mL]	IC50 [1] [µM]	MIC (Bacillus subtilis) [µg/mL]	MIC (Escherichia coli) [µg/mL]	SMILES	LC30 [2] [µg/mL]
0.656 (≈ 1.9 µM)	> 50	7.65	0.805 (≈ 2.33 µM)	> 50	COc1cccc(N2CCN(CCn3c([N+](=O)[O-])cnc3C)CC2)c1	> 10000
> 50	> 50	20.5	1.55 (≈ 4.92 µM)	> 50	Cc1ncc([N+](=O)[O-])n1CCN1CCN(c2ccccc2)CC1	> 10000
> 50	> 50	25.2	> 50	> 50	Cc1ncc([N+](=O)[O-])n1CCN1CCN(c2ccc(F)cc2)CC1	> 10000
11.1 (≈ 28.9 µM)	> 50	13.6	14.4 (≈ 37.4 µM)	> 50	Cc1ncc([N+](=O)[O-])n1CCN1CCN(c2cccc(Cl)c2Cl)CC1	> 10000
0.203 (≈ 0.58 µM)	> 50	0.0086	0.142 (≈ 0.406 µM)	> 50	Cc1ncc([N+](=O)[O-])n1CCN1CCN(c2ccccc2Cl)CC1	> 10000
17.1 (≈ 51.3 µM)	> 50	23.4	> 50	> 50	Cc1ncc([N+](=O)[O-])n1CCN1CCN(c2ccccc2F)CC1	> 10000
1.8 (≈ 5.15 µM)	> 50	10.5	2.57 (≈ 7.34 µM)	> 50	Cc1ncc([N+](=O)[O-])n1CCN1CCN(c2cccc(Cl)c2)CC1	> 10000
0.583 (≈ 1.69 µM)	> 50	1.12	0.272 (≈ 0.787 µM)	> 50	COc1ccccc1N1CCN(CCn2c([N+](=O)[O-])cnc2C)CC1	> 10000
18.1 (≈ 47.2 µM)	> 50	15.3	3.29 (≈ 8.58 µM)	> 50	Cc1ncc([N+](=O)[O-])n1CCN1CCN(c2cccc(C(F)(F)F)c2)CC1	> 10000
1.61 (≈ 4.69 µM)	> 50	12.6	4.31 (≈ 12.6 µM)	> 50	Cc1ccc(N2CCN(CCn3c([N+](=O)[O-])cnc3C)CC2)c(C)c1	> 10000
11.6 (≈ 30.1 µM)	> 50	16.2	6.83 (≈ 17.8 µM)	> 50	Cc1ncc([N+](=O)[O-])n1CCN1CCN(c2ccc(Cl)c(Cl)c2)CC1	> 10000
0.123 (≈ 0.356 µM)	> 50	0.0067	0.033 (≈ 0.0955 µM)	> 50	COc1ccc(N2CCN(CCn3c([N+](=O)[O-])cnc3C)CC2)cc1	> 10000
0.003 (≈ 0.0074 µM)	> 50	0.0024	0.011 (≈ 0.0271 µM)	> 50	Cc1ncc([N+](=O)[O-])n1CCN1CCN(C(c2ccccc2)c2ccccc2)CC1	> 10000
0.593 (≈ 1.35 µM)	> 50	1.72	0.185 (≈ 0.421 µM)	> 50	Cc1ncc([N+](=O)[O-])n1CCN1CCN(C(c2ccccc2)c2ccc(Cl)cc2)CC1 (configuration not stated)	> 10000
> 50	> 50	25.8	> 50	> 50	Cc1ncc([N+](=O)[O-])n1CCN1CCN(C(c2ccc(F)cc2)c2ccc(F)cc2)CC1	> 10000
0.178 (≈ 0.551 µM)	–	–	0.078 (≈ 0.241 µM)	0.064 (≈ 0.198 µM)	O=C(N[C@H](CO)[C@H](O)c1ccc([N+](=O)[O-])cc1)C(Cl)Cl [CHLORAMPHENICOL]	–
1.02 (≈ 3.06 µM)	18.6 (≈ 55.7 µM)	–	0.335 (≈ 1 µM)	22.8 (≈ 68.3 µM)	CC1(C)S[C@@H]2[C@H](NC(=O)Cc3ccccc3)C(=O)N2[C@H]1C(=O)O [PENICILLIN G]	–
